The values below come from PMC10424182 (Journal of Medicinal Chemistry, 2023).

Like-named read-outs stand apart in the source and are kept apart here.

What is called Ki is the dissociation constant of the complex between target and ligand, obtained from inhibition or displacement. The low end stands for a stronger hold on the target, the high end for a looser hold on the target.

Common to all, as to assay type: binding
The target in test [1] is T1, AD brain homogenates (mixed 3R/4R-tau) (Homo sapiens, UniProt P10636). Nature of the test: Competition.
Test [2] has as its target T1, AD brain homogenates (mixed 3R/4R-tau). In words: Competition. This is another data set of the same source.
Test [3] has as its target T2, PSP brain homogenates (4R-tau aggregates) (Homo sapiens, UniProt P10636). In words: Competition. In a few lines:
(§1)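 Post-mortem human brain homogenate in PBS pH 7.0, 100 μg tissue/mL final, with ~1 nM tritiated radioligand and unlabelled test compound at 0.1–1000 nM (0.25% DMSO final for non-Enamine compounds). Incubated 60 min at room temperature, then GF/B filtration, four PBS washes and scintillation counting. Full inhibition was taken as counts displaced by 1 μM unlabelled radioligand. Triplicates at each concentration.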

Test [4] concerns the target T2, PSP brain homogenates (4R-tau aggregates). Nature of the test: Competition. A digest of the protocol:
as §1
The source holds these as a separate data set.

Test [5] concerns the target T3, CBD brain homogenates (4R-tau aggregates) (Homo sapiens, UniProt P10636). In words: Competition. In a few lines:
as §1

Test [6] addresses T1, AD brain homogenates (mixed 3R/4R-tau). Nature of the test: Competition. The source holds these as a separate data set.
For test [7] the target is unchanged. Nature of the test: Competition. The source holds these as a separate data set.
Test [8] has as its target T3, CBD brain homogenates (4R-tau aggregates). In words: Competition. In a few lines:
as §1
The source holds these as a separate data set.

The target in test [9] is T2, PSP brain homogenates (4R-tau aggregates). Nature of the test: Competition. A digest of the protocol: as §1
The source holds these as a separate data set.

The target of test [10] is T3, CBD brain homogenates (4R-tau aggregates). Nature of the test: Competition. In a few lines: as §1
This is another data set of the same source.

Test [11] concerns the target aggregated amyloid-beta (Aβ) in AD tissue (Homo sapiens, UniProt P05067). In words: Competition. A digest of the protocol:
as §1

Test [12] deals with T2, PSP brain homogenates (4R-tau aggregates). Nature of the test: Competition. A digest of the protocol: as §1
The source holds these as a separate data set.

For test [13] the target is unchanged. In words: Single concentration. To be noted: 300 nM unlabeled compound. In a few lines:
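A PSP homogenate (100 μg tissue/mL) was run with ~1 nM [3H]-ligand as in the Ki assay, with a single 300 nM test compound, 60 min at room temperature, then filtered and counted. 0% was specific binding with no competitor; 100% was nonspecific binding at 1 μM unlabelled radioligand. The % value is […] divided by the 0%−100% count difference, ×100. Run in triplicate.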

For test [14], the target named is T1, AD brain homogenates (mixed 3R/4R-tau). In words: Single concentration. To be noted: 300 nM unlabeled compound.

T3 sequence (P10636 1-441 isoform P10636-8): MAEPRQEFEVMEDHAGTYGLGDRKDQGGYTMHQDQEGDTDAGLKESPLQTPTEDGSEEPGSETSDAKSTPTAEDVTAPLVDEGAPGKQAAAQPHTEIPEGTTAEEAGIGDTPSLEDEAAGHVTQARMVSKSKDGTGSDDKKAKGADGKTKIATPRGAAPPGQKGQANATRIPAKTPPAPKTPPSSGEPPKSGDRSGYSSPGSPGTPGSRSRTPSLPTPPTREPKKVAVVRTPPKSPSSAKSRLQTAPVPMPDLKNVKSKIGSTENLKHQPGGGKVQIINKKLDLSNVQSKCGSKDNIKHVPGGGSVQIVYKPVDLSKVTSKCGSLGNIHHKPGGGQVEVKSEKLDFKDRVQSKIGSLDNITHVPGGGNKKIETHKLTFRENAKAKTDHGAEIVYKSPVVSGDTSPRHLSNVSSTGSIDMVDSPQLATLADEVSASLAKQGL
T2 sequence (P10636 1-441 isoform P10636-8): as above
T1 sequence (P10636 623-758 limits assumed): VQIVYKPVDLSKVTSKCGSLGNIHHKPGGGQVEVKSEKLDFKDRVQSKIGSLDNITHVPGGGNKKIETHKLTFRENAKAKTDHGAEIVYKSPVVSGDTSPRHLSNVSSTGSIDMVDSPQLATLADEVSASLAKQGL
Chain of aggregated amyloid-beta (Aβ) in AD tissue (P05067 672-713): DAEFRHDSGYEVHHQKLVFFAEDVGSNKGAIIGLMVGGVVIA

Turning to `OCC1CCN(c2ccc(-c3cc4cc(O)ccc4[nH]3)c(F)n2)CC1` [CBD-2115, 2-(2-fluoro-6-(4-(hydroxymethyl)piperidin-1-yl)pyridin-3-yl)-1H-indol-5-ol], the Ki in test [1] was 0.745 µM; in test [2] it was 7.14 µM; in test [3], 0.52 µM; in [4], more than 10 µM; in test [5], 2.93 µM.

Turning to `OC1CCN(c2ncc(-c3cc4ccc(F)cc4[nH]3)cn2)CC1` [Compound 1, 1-(5-(6-fluoro-1H-indol-2-yl)pyrimidin-2-yl)piperidin-4-ol], the Ki is 0.08 µM in test [6]; 0.27 µM in test [7]; 0.071 µM in [8]; 0.25 µM in [9]; 0.21 µM in [10]; 0.142 ± 0.005 µM in test [11]. The Ki in test [12] is 0.095 µM.

For `Oc1cccc2sc(-c3cnc(N4CCC(O)CC4)nc3)cc12` [Compound 6], the Ki is 0.012 µM in [1] and 0.022 µM in test [3]. Further, in [13], the “inhibition of [^3H]1, PSP tissue” value is reported as more than 65%. Moreover, the “inhibition of [^3H]1, AD tissue” value in test [14] is listed as more than 65%.

With `O=C1CCN(c2ncc(-c3cc4ccccc4[nH]3)cn2)CCN1` [Compound 19], the Ki in test [1] came out at 0.021 µM; in test [3], 0.022 µM.

As to `O[C@@H]1CCN(c2ccc(-c3cc4ccc(F)cc4[nH]3)cn2)C1` [Compound 20], the Ki in [1] and in test [3] was 0.018 µM each time.

As for `Fc1ccc2cc(-c3cnc(N4CCOCC4)nc3)[nH]c2c1` [Compound 21, 4-(5-(6-fluoro-1H-indol-2-yl)pyrimidin-2-yl)morpholine], the Ki came to 0.1 µM in test [6]; 0.27 µM in test [7]; 0.11 µM in test [8]; 0.27 µM in [9]; 0.23 µM in test [10]; 0.062 ± 0.003 µM in test [11]. In test [12], the Ki turned out to be 0.093 µM.

In the case of `Nc1c(F)ccc2cnc(-n3ccc4ccncc43)cc12` [MK-6240], the Ki in test [1] was 0.096 µM; in test [3], 0.315 µM.

For the compound `Fc1cc(-c2ccc3c(n2)[nH]c2ccncc23)ccn1` [PI-2620], the values for the Ki in test [1] and in test [3] were 0.058 µM and 0.089 µM, respectively.

Regarding `CNc1ccc(/C=C/C=C/c2nc3ccc(OCC(O)CF)cc3s2)cn1` (centres unmarked) [PM-PBB3, reference compound], the Ki in test [1] was 0.015 µM; in [7], 7.93 µM; in test [3], 0.018 µM; in test [9], more than 10 µM; in test [10], 1.54 µM.

In the case of `Fc1ccc(-c2ccc3c(c2)[nH]c2ccncc23)cn1` [Tauvid], the Ki in [1] and in test [3] was more than 1 µM throughout.
